# Target: T1, OR5AC2 (Homo sapiens) (UniProt Q9NZP5)
# T1 sequence (whole entry): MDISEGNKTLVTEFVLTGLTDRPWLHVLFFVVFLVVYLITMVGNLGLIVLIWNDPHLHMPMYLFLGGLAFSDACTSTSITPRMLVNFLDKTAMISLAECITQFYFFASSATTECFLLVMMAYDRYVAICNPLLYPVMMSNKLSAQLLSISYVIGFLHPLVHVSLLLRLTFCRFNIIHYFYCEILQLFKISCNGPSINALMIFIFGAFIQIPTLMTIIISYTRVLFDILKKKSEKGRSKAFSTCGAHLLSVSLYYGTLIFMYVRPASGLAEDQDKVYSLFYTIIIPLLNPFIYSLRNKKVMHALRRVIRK
# Conditions: stereoisomer not certain
# How it was run: (§1)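 Each receptor–molecule pair is labelled responsive or non-responsive (inactive) according to whether the original authors judged the measured signal statistically different from baseline. The data were taken from the main text and supplementary material of published papers and checked for typos and inconsistencies. Assay methods differed by source, with transient luciferase assays in mammalian cell lines being common.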
# 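Also: active if original authors judged signal statistically different from baseline.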
row,Structure (SMILES),odorant receptor agonist call
1,CCC=C(C)C(O)CCCCC (stereo not drawn),inactive
2,C=CC(C)(O)CCC=C(C)CCC=C(C)C (stereo not drawn),inactive
3,CC1=CCC2CC1C2(C)C (stereo not drawn),inactive
4,CC(C)CCCC(C)(C)O,inactive
5,CC(C)=CCCC(C)CC=O (stereo not drawn),inactive
6,CC(=O)OCc1ccccc1,inactive
7,CCCCCC1C(=O)CCC1CC(=O)OC (stereo not drawn),inactive
8,Cc1ccc(C(C)C)cc1O,inactive
9,CCCCC1CCC(=O)O1 (stereo not drawn),inactive
10,CCCCCCCCC(OC(C)=O)OC(C)=O,inactive
11,COC1CC2CC1C1CC(C=O)CC21 (stereo not drawn),inactive
12,CC(=O)C=CC1=C(C)CCCC1(C)C,inactive

# Target: T2, OR5AN1 (Homo sapiens) (UniProt Q8NGI8)
# T2 sequence (whole entry): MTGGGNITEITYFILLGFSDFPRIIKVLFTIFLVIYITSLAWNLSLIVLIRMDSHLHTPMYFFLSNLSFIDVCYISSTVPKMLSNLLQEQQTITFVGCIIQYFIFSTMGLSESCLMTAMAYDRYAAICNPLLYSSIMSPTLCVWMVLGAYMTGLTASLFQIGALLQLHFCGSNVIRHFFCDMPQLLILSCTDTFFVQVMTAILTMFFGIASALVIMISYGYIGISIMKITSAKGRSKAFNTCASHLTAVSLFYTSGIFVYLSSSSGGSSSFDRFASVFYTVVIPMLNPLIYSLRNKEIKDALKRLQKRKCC
# Conditions: stereoisomer not certain
# How it was run: as §1
row,Structure (SMILES),odorant receptor agonist call
1,O=C1CCCCCCCCC1,inactive
2,O=C1CCCCCC=CCCCCCCCCO1,active
3,O=C1C=CCCCCCCCCCCCCO1,active
4,CCC(=O)OCC(C)(C)OC(C)C1CCCC(C)(C)C1 (stereo not drawn),inactive
5,O=C1CCCCCCC=CCCCCCCC1,active
6,CCCCCCCC(=O)CCCCCCC,inactive
7,O=C1CCCCCCCCCC1,inactive
8,OC1CCCCCCCCCCCCCC1,inactive
9,CC1CC=CCCCCCCCCCC(=O)C1 (stereo not drawn),active
10,CC1CC=CCCCCCCCCC(=O)C1 (stereo not drawn),active
11,CCCCCCCCCCCCCC(C)=O,inactive
12,O=C1CCCCCCCCCCCCCC1,active
13,C1CCCCCCCCCCCCCC1,inactive
14,O=C1CCCC=CCCCCCCCCCC1,active
15,CC1CCCCCCCCCCCC(=O)C1 (stereo not drawn),active
16,CC1C(C)(C)C2=C(C(=O)CCC2)C1(C)C (stereo not drawn),inactive
